According to ChEMBL document CHEMBL1153955, “Indolylarylsulfones bearing natural and unnatural amino acids. Discovery of potent inhibitors of HIV-1 non-nucleoside wild type and resistant mutant strains reverse transcriptase and coxsackie B4 virus” (J Med Chem, 2009):

Tests used:
[1] = Cytotoxicity against MDCK cells by MTS assay; type: cell-based, Canis lupus familiaris; conditions: dog
[2] = Cytotoxicity against MDCK cells assessed as drug level causing microscopically detectable alteration of normal cell morphology; type: cell-based, Canis lupus familiaris; conditions: dog
[3] = system: Coxsackievirus B4; assay: Antiviral activity against Coxsackievirus B4 in african green monkey Vero cells assessed as protection against virus-induced cytopathicity; type: functional, organism-based; conditions: Enterovirus B
In short: (§1)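 Confluent cell monolayers inoculated with 100 CCID₅₀ virus. After 1-2 h adsorption, residual virus removed and cultures incubated with varying compound concentrations. Cytopathicity scored once it reached completion in untreated infected controls. EC₅₀ = dose reducing virus-induced cytopathogenicity by 50%.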

[4] = system: Human alphaherpesvirus 2; assay: Antiviral activity against HSV2 G in human HEL cells assessed as protection against virus-induced cytopathicity; type: functional, organism-based; conditions: Human alphaherpesvirus 2, strain G; in short: as §1
[5] = system: Human immunodeficiency virus 2; assay: Antiviral activity against HIV2 ROD in human CEM cells assessed as protection against virus-induced cytopathicity after 4 days; type: functional, organism-based; conditions: Human immunodeficiency virus 2, ROD, CCRF-CEM, 96 h
In short: (§2)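 CEM cells (~3 × 10⁵ cells/mL) infected with ~100 CCID₅₀ per mL of HIV-1 (IIIB) or HIV-2 (ROD), then seeded into wells containing compound dilutions. After 4 days at 37 °C, syncytium (giant cell) formation was examined microscopically. EC₅₀ = concentration protecting CEM cells from HIV cytopathicity by 50%.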

[6] = Cytotoxicity against african green monkey Vero cells assessed as drug level causing microscopically detectable alteration of normal cell morphology after 3 days; type: cell-based; conditions: chlorocebus sabaeus
In short: (§3)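 Serial compound dilutions added to confluent HeLa or Vero monolayers. MCC = minimum concentration causing microscopically detectable alteration of cell morphology after 3 days of incubation.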

[7] = Cytotoxicity against human HEL cells assessed as drug level causing microscopically detectable alteration of normal cell morphology after 3 days; type: cell-based
[8] = Antiproliferative activity against human Molt4/C8 cells after 3 days; type: cell-based; conditions: MOLT-4, 72 h
In short: (§4)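 Cells seeded at 5 × 10⁴ to 7.5 × 10⁴ cells/200 µL with or without serial compound dilutions; incubated at 37 °C for 2 days (L1210) or 3 days (Molt4/C8, CEM). Cell numbers counted with a Coulter counter. CC₅₀ = concentration reducing proliferation by 50% versus untreated controls, read from plots of cell number (% of control) against concentration. Means of at least two independent experiments.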

[9] = system: Influenza A virus; assay: Antiviral activity against influenza H1N1 virus in MDCK cells assessed as reduction of virus-induced cytopathicity by MTS method; type: functional, organism-based; conditions: Influenza A virus, H1N1, MDCK
[10] = system: Punta Toro virus; assay: Antiviral activity against Punta Toro virus in african green monkey Vero cells assessed as protection against virus-induced cytopathicity; type: functional, organism-based; in short: as §1
[11] = system: Vesicular stomatitis virus; assay: Antiviral activity against VSV in human HEL cells assessed as protection against virus-induced cytopathicity; type: functional, organism-based
[12] = biological target: Human immunodeficiency virus type 1 reverse transcriptase (Human immunodeficiency virus 1, UniProt Q72547, Y181I); assay: Inhibition of HIV1 reverse transcriptase p66/p51 Y181I mutant; conditions: read-out: IC50
In short: (§5)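 Substrate was 0.5 µg poly(rA)/oligo(dT) 10:1 (0.3 µM 3′-OH ends) with 10 µM [³H]dTTP, at 37 °C. Acid-precipitable radioactivity was counted on GF/C filters after TCA washes.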

[13] = biological target: Human immunodeficiency virus type 1 reverse transcriptase (Human immunodeficiency virus 1, UniProt Q72547, K103N); assay: Inhibition of HIV1 reverse transcriptase p66/p51 K103N mutant; conditions: read-out: IC50; in short: as §5
[14] = system: Influenza B virus; assay: Antiviral activity against influenza B virus in MDCK cells assessed as reduction of virus-induced cytopathicity by MTS method; type: functional, organism-based
[15] = system: Feline coronavirus; assay: Antiviral activity against Feline coronavirus in feline […] cells assessed as inhibition of virus-induced cytopathicity; type: functional, organism-based; conditions: Alphacoronavirus 1
[16] = biological target: Human immunodeficiency virus type 1 reverse transcriptase (Human immunodeficiency virus 1, UniProt Q72547, L100I); assay: Inhibition of HIV1 reverse transcriptase p66/p51 L100I mutant; conditions: read-out: IC50; in short: as §5
[17] = Cytotoxicity against feline CRFK cells by MTS assay; type: cell-based, Felis catus; conditions: cat
[18] = system: Influenza A virus; assay: Antiviral activity against influenza H1N1 virus in MDCK cells assessed as reduction of virus-induced cytopathicity by visual cytopathic effect scoring method; type: functional, organism-based
[19] = system: Influenza B virus; assay: Antiviral activity against influenza B virus in MDCK cells assessed as reduction of virus-induced cytopathicity by visual cytopathic effect scoring method; type: functional, organism-based
[20] = system: Sindbis virus; assay: Antiviral activity against Sindbis virus in african green monkey Vero cells assessed as protection against virus-induced cytopathicity; type: functional, organism-based; in short: as §1
[21] = system: Vesicular stomatitis virus; assay: Antiviral activity against VSV in human HeLa cells assessed as protection against virus-induced cytopathicity; type: functional, organism-based
[22] = system: Mammalian orthoreovirus 1; assay: Antiviral activity against Reovirus 1 in african green monkey Vero cells assessed as protection against virus-induced cytopathicity; type: functional, organism-based; conditions: Mammalian orthoreovirus 1, Vero; in short: as §1
[23] = system: Coxsackievirus B4; assay: Antiviral activity against Coxsackievirus B4 in human HeLa cells assessed as protection against virus-induced cytopathicity; type: functional, organism-based; conditions: Enterovirus B; in short: as §1
[24] = system: Human immunodeficiency virus 1; assay: Antiviral activity against HIV1 3B in human CEM cells assessed as protection against virus-induced cytopathicity after 4 days; type: functional, organism-based; conditions: Human immunodeficiency virus 1, 3B, CCRF-CEM, 96 h; in short: as §2
[25] = system: Felid alphaherpesvirus 1; assay: Antiviral activity against Feline herpesvirus in feline […] cells assessed as inhibition of virus-induced cytopathicity; type: functional, organism-based
[26] = biological target: Human immunodeficiency virus type 1 reverse transcriptase (Human immunodeficiency virus 1, UniProt Q72547); assay: Inhibition of HIV1 reverse transcriptase p66/p51; conditions: read-out: IC50
[27] = system: Influenza A virus H3N2; assay: Antiviral activity against influenza H3N2 virus in MDCK cells assessed as reduction of virus-induced cytopathicity by MTS method; type: functional, organism-based
[28] = system: CCRF-CEM; assay: Antiproliferative activity against human CEM cells after 3 days; type: cell-based; conditions: 72 h; in short: as §4
[29] = system: Human alphaherpesvirus 1; assay: Antiviral activity against HSV1 KOS in human HEL cells assessed as protection against virus-induced cytopathicity; type: functional, organism-based; conditions: Human alphaherpesvirus 1, KOS
[30] = system: Respiratory syncytial virus; assay: Antiviral activity against RSV Long in human HeLa cells assessed as protection against virus-induced cytopathicity; type: functional, organism-based; in short: as §1
[31] = system: Human respirovirus 3; assay: Antiviral activity against Parainfluenza virus type 3 in african green monkey Vero cells assessed as protection against virus-induced cytopathicity; type: functional, organism-based; conditions: Human respirovirus 3, Vero; in short: as §1
[32] = system: Vaccinia virus; assay: Antiviral activity against Vaccinia virus Lederle in human HEL cells assessed as protection against virus-induced cytopathicity; type: functional, organism-based; conditions: Orthopoxvirus vaccinia
[33] = system: Influenza A virus H3N2; assay: Antiviral activity against influenza H3N2 virus in MDCK cells assessed as reduction of virus-induced cytopathicity by visual cytopathic effect scoring method; type: functional, organism-based
[34] = system: Human alphaherpesvirus 1; assay: Antiviral activity against thymidine kinase deficient and acyclovir resistant HSV1 KOS in human HEL cells assessed as protection against virus-induced cytopathicity; type: functional, organism-based; conditions: Human alphaherpesvirus 1, KOS
[35] = system: L1210; assay: Antiproliferative activity against mouse L1210 cells after 2 days; type: cell-based; conditions: L1210, 48 h; in short: as §4
[36] = Cytotoxicity against human HeLa cells assessed as drug level causing microscopically detectable alteration of normal cell morphology after 3 days; type: cell-based; in short: as §3

SMILES	CC50 [1] [µM]	MCC [2] [µM]	EC50 [3] [µM]	EC50 [4] [µM]	EC50 [5] [µM]	MCC at 72 h [6] [µM]	MCC at 72 h [7] [µM]	IC50 [8] [µM]	EC50 [9] [µM]	EC50 [10] [µM]	EC50 [11] [µM]	IC50 [12] [µM]	IC50 [13] [µM]	EC50 [14] [µM]	EC50 [15] [µM]	IC50 [16] [µM]	CC50 [17] [µM]	EC50 [18] [µM]	EC50 [19] [µM]	EC50 [20] [µM]	other results
Cc1cc(C)cc(S(=O)(=O)c2c(C(=O)NCCC(N)=O)[nH]c3ccc(Br)cc23)c1	8.5	20	16	> 4	23	100	20	25	> 4	> 20	> 4	8.57	0.42	> 4	> 4	0.169	15.6	> 4	> 4	> 20	EC50 [21]: > 20 µM; EC50 [22]: > 20 µM; EC50 [23]: 11 µM; EC50 [24]: 0.0011 µM; EC50 [25]: > 4 µM; IC50 [26]: 0.086 µM; EC50 [27]: > 4 µM; IC50 [28]: 36 µM; EC50 [29]: > 4 µM; EC50 [30]: ≥ 20 µM; EC50 [31]: > 20 µM; EC50 [32]: > 4 µM; EC50 [33]: > 4 µM; EC50 [34]: > 4 µM; IC50 [35]: 46 µM; MCC at 72 h [36]: ≥ 20 µM
Cc1cc(C)cc(S(=O)(=O)c2c(C(=O)NC(C)C(N)=O)[nH]c3ccc(Cl)c(F)c23)c1 (centres undefined)	6.5	20	20	> 20	> 10	100	100	22	> 4	> 20	> 20	6.28	1.52	> 4	> 20	0.27	51.4	> 4	> 4	> 20	EC50 [21]: > 4 µM; EC50 [22]: > 20 µM; EC50 [23]: > 4 µM; EC50 [24]: 0.0037 µM; EC50 [25]: > 20 µM; IC50 [26]: 0.062 µM; EC50 [27]: > 4 µM; IC50 [28]: 21 µM; EC50 [29]: > 20 µM; EC50 [30]: > 4 µM; EC50 [31]: > 20 µM; EC50 [32]: > 20 µM; EC50 [33]: > 4 µM; EC50 [34]: > 20 µM; IC50 [35]: 30 µM; MCC at 72 h [36]: 20 µM
Cc1cc(C)cc(S(=O)(=O)c2c(C(=O)NC(C)CS(N)(=O)=O)[nH]c3ccc(Br)cc23)c1 (centres undefined)	1.9	4	16	> 4	> 10	≥ 20	20	9.3	> 800	> 20	> 4	8.55	1.33	> 800	> 20	0.125	53	> 800	> 800	> 20	EC50 [21]: > 4 µM; EC50 [22]: > 20 µM; EC50 [23]: 3 µM; EC50 [24]: 0.0023 µM; EC50 [25]: > 20 µM; IC50 [26]: 0.003 µM; EC50 [27]: > 800 µM; IC50 [28]: 12 µM; EC50 [29]: > 4 µM; EC50 [30]: ≥ 4 µM; EC50 [31]: > 20 µM; EC50 [32]: > 4 µM; EC50 [33]: > 800 µM; EC50 [34]: > 4 µM; IC50 [35]: 11 µM; MCC at 72 h [36]: 20 µM
Cc1cc(C)cc(S(=O)(=O)c2c(C(=O)NC(C)CC(N)=O)[nH]c3ccc([N+](=O)[O-])cc23)c1 (centres undefined)	> 100	20	> 20	> 4	> 10	100	20	41	> 4	> 20	> 4	11.9	1.09	> 4	> 20	0.191	21.1	> 4	> 4	> 20	EC50 [21]: > 20 µM; EC50 [22]: > 20 µM; EC50 [23]: ≥ 20 µM; EC50 [24]: 0.0051 µM; EC50 [25]: > 20 µM; IC50 [26]: 0.033 µM; EC50 [27]: > 4 µM; IC50 [28]: 36 µM; EC50 [29]: > 4 µM; EC50 [30]: > 20 µM; EC50 [31]: > 20 µM; EC50 [32]: > 4 µM; EC50 [33]: > 4 µM; EC50 [34]: > 4 µM; IC50 [35]: 37 µM; MCC at 72 h [36]: 100 µM
